≈ marks a conversion by molar mass, not a printed value. Calls of active or inactive are those of the source. The rule behind the calls is not given here.
Key:
MOLT-4 = assay: Growth inhibition of human MOLT4 cells at 10 uM incubated for 48 hrs by sulforhodamine B assay; assay type: functional, cell-based
In short: (§1)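 NCI 60-line panel, single 10 μM dose. Cells were grown in RPMI-1640 with 5% FBS and 2 mM L-glutamine and pre-incubated 24 h before compound addition (DMSO stock). Exposure was 48 h at 37 °C, 5% CO2. Cells were fixed with cold TCA (10% final), stained with 0.4% SRB, bound dye dissolved in 10 mM Tris base, A515 read. Growth was taken relative to time-zero and untreated control plates.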

NCI-H460 = assay: Growth inhibition of human NCI-H460 cells at 10 uM incubated for 48 hrs by sulforhodamine B assay; assay type: functional, cell-based; in short: as §1
SF-539 = assay: Growth inhibition of human SF539 cells at 10 uM incubated for 48 hrs by sulforhodamine B assay; assay type: functional, cell-based; in short: as §1
Klebsiella pneumoniae = assay: Antibacterial activity against carbapenemase positive Klebsiella pneumoniae BAA 1705 after 24 hrs by resazurin dye based microdilution assay; assay type: functional; details: BAA 1705, 24 h
In short: (§2)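 MIC taken as the lowest concentration giving visible inhibition and/or by resazurin (1 mg/mL). Gentamicin was the control. Run in duplicate, repeated at least three times.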

Candida albicans [1] = assay: Growth inhibition of Candida albicans ATCC 10231 at 250 ug/ml incubated for 48 hrs under dark condition by broth microdilution method relative to control; assay type: functional; details: ATCC 10231, 48 h, read-out: GI
In short: (§3)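 CLSI M27-A3 broth microdilution in RPMI-1640, DMSO ≤1%. Inoculum 1-5 × 10^3 CFU/mL. Incubated 48 h at 30 °C, dark. % inhibition = 100 − (OD405 test − sterility control)/(OD405 growth control − sterility control), with growth and sterility control wells. Triplicate.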

Leishmania panamensis = assay: Antileshmanial activity against EpiR/GFP fused Leishmania panamensis MHOM/CO/87/UA140 intracellular amastigotes infected in human […] cells after 72 hrs by flow cytometric method; assay type: functional, cell-based; details: MHOM/CO/87/UA140, 72 h
In short: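 PMA-treated U-937 cells (3 × 10^5 cells/mL) infected with stationary-phase GFP L. panamensis promastigotes (15:1), 3 h at 34 °C, then washed. After 24 h, compounds added at 50, 12.5, 3.125 and 0.78 µg/mL for 72 h at 37 °C. EC50 by Probit; triplicate, two experiments.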

Cryptococcus neoformans [2] = assay: Growth inhibition of Cryptococcus neoformans ATCC 32264 at 7.8 ug/ml incubated for 48 hrs under dark condition by broth microdilution method relative to control; assay type: functional; details: ATCC 32264, 48 h, read-out: GI; in short: as §3
MDA-MB-468 = assay: Growth inhibition of human MDA-MB-468 cells at 10 uM incubated for 48 hrs by sulforhodamine B assay; assay type: functional, cell-based; in short: as §1
BT-549 = assay: Growth inhibition of human BT549 cells at 10 uM incubated for 48 hrs by sulforhodamine B assay; assay type: functional, cell-based
In short: (§4)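 NCI 60-cell-line screen at a single 10 µM dose. Cells in RPMI-1640 with 5% FBS and 2 mM L-glutamine, pre-incubated 24 h, then treated for 48 h at 37 °C. TCA fixation, sulforhodamine B staining, absorbance at 515 nm. Percentage growth calculated against time-zero and untreated controls.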

M14 = assay: Growth inhibition of human M14 cells at 10 uM incubated for 48 hrs by sulforhodamine B assay; assay type: functional, cell-based; in short: as §1
Candida albicans [3] = assay: Growth inhibition of Candida albicans ATCC 10231 at 125 ug/ml incubated for 48 hrs under dark condition by broth microdilution method relative to control; assay type: functional; details: ATCC 10231, 48 h, read-out: GI; in short: as §3
Cryptococcus neoformans [4] = assay: Antifungal activity against Cryptococcus neoformans ATCC 32264 incubated for 48 hrs under dark condition by broth microdilution method; assay type: functional; details: ATCC 32264, 48 h
In short: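 CLSI M27-A3 broth microdilution in RPMI-1640, DMSO ≤1%, compounds at 250-0.98 µg/mL final. Inoculum 1-5 × 10^3 CFU/mL. Incubated 48 h at 30 °C in a moist dark chamber, read at OD405. MIC80 and MIC50 taken from % inhibition dose-response curves (mean ± SEM, triplicate). Amphotericin B was the positive control.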

SR = assay: Growth inhibition of human SR cells at 10 uM incubated for 48 hrs by sulforhodamine B assay; assay type: functional, cell-based
In short: (§5)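 NCI-60 single-dose screen at 10 µM for 48 h. Cells were grown in RPMI-1640 with 5% FBS and 2 mM L-glutamine and preincubated 24 h before compound. Time-zero plates were TCA-fixed at compound addition. After exposure, cells were TCA-fixed, stained with SRB and read at 515 nm. Percentage growth was calculated against time-zero and untreated-control absorbances.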

SW-620 = assay: Growth inhibition of human SW620 cells at 10 uM incubated for 48 hrs by sulforhodamine B assay; assay type: functional, cell-based; in short: as §5
Pseudomonas aeruginosa = assay: Antibacterial activity against Pseudomonas aeruginosa ATCC 27853 after 24 hrs by resazurin dye based microdilution assay; assay type: functional; details: ATCC 27853, 24 h; in short: as §2
PC-3 = assay: Growth inhibition of human PC3 cells at 10 uM incubated for 48 hrs by sulforhodamine B assay; assay type: functional, cell-based; in short: as §1
HT-29 = assay: Growth inhibition of human HT-29 cells at 10 uM incubated for 48 hrs by sulforhodamine B assay; assay type: functional, cell-based; in short: as §1
Malme-3M = assay: Growth inhibition of human MALME-3M cells at 10 uM incubated for 48 hrs by sulforhodamine B assay; assay type: functional, cell-based; in short: as §1
MDA-MB-435 = assay: Growth inhibition of human MDA-MB-435 cells at 10 uM incubated for 48 hrs by sulforhodamine B assay; assay type: functional, cell-based; in short: as §1
SF-295 = assay: Growth inhibition of human SF295 cells at 10 uM incubated for 48 hrs by sulforhodamine B assay; assay type: functional, cell-based; in short: as §1
K562 = assay: Growth inhibition of human K562 cells at 10 uM incubated for 48 hrs by sulforhodamine B assay; assay type: functional, cell-based; in short: as §1
CAKI-1 = assay: Growth inhibition of human Caki1 cells at 10 uM incubated for 48 hrs by sulforhodamine B assay; assay type: functional, cell-based; in short: as §4
Neisseria gonorrhoeae = assay: Antibacterial activity against beta lactamase positive Neisseria gonorrhoeae ATCC 31426 by oxidase test; assay type: functional
In short: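 Agar dilution MIC on GC agar with 1% isovitalex containing increasing compound concentrations. Plates inoculated with about 1×10^4 CFU (5 µL). MIC is the lowest concentration that inhibited growth, with growth confirmed by oxidase test. Run in duplicate, repeated at least three times.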

NCI-H226 = assay: Growth inhibition of human NCI-H226 cells at 10 uM incubated for 48 hrs by sulforhodamine B assay; assay type: functional, cell-based; in short: as §1
786-0 = assay: Growth inhibition of human 786-0 cells at 10 uM incubated for 48 hrs by sulforhodamine B assay; assay type: functional, cell-based; in short: as §4
Cryptococcus neoformans [5] = assay: Growth inhibition of Cryptococcus neoformans ATCC 32264 at 250 ug/ml incubated for 48 hrs under dark condition by broth microdilution method relative to control; assay type: functional; details: ATCC 32264, 48 h, read-out: GI; in short: as §3
Candida albicans [6] = assay: Growth inhibition of Candida albicans ATCC 10231 at 62.5 ug/ml incubated for 48 hrs under dark condition by broth microdilution method relative to control; assay type: functional; details: ATCC 10231, 48 h, read-out: GI; in short: as §3

Compound | growth inhibition (GI) (MOLT-4) | growth inhibition (GI) (NCI-H460) | growth inhibition (GI) (SF-539) | MIC (Klebsiella pneumoniae) | inhibition of growth at 250 µg/mL (Candida albicans [1]) | EC50 (Leishmania panamensis) | inhibition of growth at 7.8 µg/mL (Cryptococcus neoformans [2]) | growth inhibition (GI) (MDA-MB-468) | growth inhibition (GI) (BT-549) | growth inhibition (GI) (M14) | inhibition of growth at 125 µg/mL (Candida albicans [3]) | MIC50 (Cryptococcus neoformans [4]) | MIC80 (Cryptococcus neoformans [4]) | growth inhibition (GI) (SR) | growth inhibition (GI) (SW-620) | MIC (Pseudomonas aeruginosa) | growth inhibition (GI) (PC-3) | growth inhibition (GI) (HT-29) | growth inhibition (GI) (Malme-3M) | growth inhibition (GI) (MDA-MB-435) | also measured
Clc1ccc(C2=NN(c3ccc(Cl)cc3)C(c3cccc(Nc4ccnc5cc(Cl)ccc45)c3)C2)cc1 (stereo not given) | inactive | inactive | inactive | > 1000 µg/mL | 40.4% | 91.4 µg/mL (≈ 168 µM) | 18.4% | inactive | inactive | inactive | 19.9% | 250 µg/mL (≈ 460 µM) | ≥ 250 µg/mL | inactive | inactive | > 1000 µg/mL | inactive | inactive | inactive | inactive | growth inhibition (GI) (SF-295): inactive; growth inhibition (GI) (K562): inactive; growth inhibition (GI) (CAKI-1): inactive; MIC (Neisseria gonorrhoeae): > 1000 µg/mL; growth inhibition (GI) (NCI-H226): inactive; growth inhibition (GI) (786-0): inactive; inhibition of growth at 250 µg/mL (Cryptococcus neoformans [5]): 53%; inhibition of growth at 62.5 µg/mL (Candida albicans [6]): 11.8%
COc1ccc(C2=NN(c3ccccc3)C(c3cccc(Nc4ccnc5cc(Cl)ccc45)c3)C2)cc1 (stereo not given) | inactive | inactive | inactive | > 1000 µg/mL | 25.6% | 6.93 µg/mL (≈ 13.7 µM) | 4.41% | inactive | inactive | inactive | 19.8% | ≥ 250 µg/mL | ≥ 250 µg/mL | inactive | inactive | > 1000 µg/mL | inactive | inactive | inactive | inactive | growth inhibition (GI) (SF-295): inactive; growth inhibition (GI) (K562): inactive; growth inhibition (GI) (CAKI-1): inactive; MIC (Neisseria gonorrhoeae): > 1000 µg/mL; growth inhibition (GI) (NCI-H226): inactive; growth inhibition (GI) (786-0): inactive; inhibition of growth at 250 µg/mL (Cryptococcus neoformans [5]): 32.2%; inhibition of growth at 62.5 µg/mL (Candida albicans [6]): 17.3%
COc1cc(C2=NN(c3ccc(Cl)cc3)C(c3cccc(Nc4ccnc5cc(Cl)ccc45)c3)C2)cc(OC)c1OC (stereo not given) | inactive | inactive | inactive | > 1000 µg/mL | 26.5% | 21.3 µg/mL (≈ 35.5 µM) | 10.4% | inactive | inactive | inactive | 16.7% | ≥ 250 µg/mL | ≥ 250 µg/mL | inactive | inactive | > 1000 µg/mL | inactive | inactive | inactive | inactive | growth inhibition (GI) (SF-295): inactive; growth inhibition (GI) (K562): inactive; growth inhibition (GI) (CAKI-1): inactive; MIC (Neisseria gonorrhoeae): > 1000 µg/mL; growth inhibition (GI) (NCI-H226): inactive; growth inhibition (GI) (786-0): inactive; inhibition of growth at 250 µg/mL (Cryptococcus neoformans [5]): 21.7%; inhibition of growth at 62.5 µg/mL (Candida albicans [6]): 12.2%
COc1ccc(C2=NN(c3ccc(Cl)cc3)C(c3cccc(Nc4ccnc5cc(Cl)ccc45)c3)C2)cc1 (stereo not given) | inactive | inactive | inactive | > 1000 µg/mL | 3.08% | 27.7 µg/mL (≈ 51.4 µM) | 10.1% | inactive | inactive | inactive | 1.92% | 250 µg/mL (≈ 463 µM) | ≥ 250 µg/mL | inactive | inactive | > 1000 µg/mL | inactive | inactive | inactive | inactive | growth inhibition (GI) (SF-295): inactive; growth inhibition (GI) (K562): inactive; growth inhibition (GI) (CAKI-1): inactive; MIC (Neisseria gonorrhoeae): > 1000 µg/mL; growth inhibition (GI) (NCI-H226): inactive; growth inhibition (GI) (786-0): inactive; inhibition of growth at 250 µg/mL (Cryptococcus neoformans [5]): 58.2%; inhibition of growth at 62.5 µg/mL (Candida albicans [6]): 5.46%
Clc1ccc(C2=NN(c3ccccc3)C(c3cccc(Nc4ccnc5cc(Cl)ccc45)c3)C2)cc1 (stereo not given) | inactive | inactive | inactive | > 1000 µg/mL | 19.8% | 11.7 µg/mL (≈ 22.9 µM) | 0% | inactive | inactive | inactive | 8.35% | ≥ 250 µg/mL | ≥ 250 µg/mL | inactive | inactive | > 1000 µg/mL | inactive | inactive | inactive | inactive | growth inhibition (GI) (SF-295): inactive; growth inhibition (GI) (K562): inactive; growth inhibition (GI) (CAKI-1): inactive; MIC (Neisseria gonorrhoeae): > 1000 µg/mL; growth inhibition (GI) (NCI-H226): inactive; growth inhibition (GI) (786-0): inactive; inhibition of growth at 250 µg/mL (Cryptococcus neoformans [5]): 19.8%; inhibition of growth at 62.5 µg/mL (Candida albicans [6]): 7.77%

From ChEMBL document CHEMBL4038284, “Synthesis of novel quinoline-based 4,5-dihydro-1H-pyrazoles as potential anticancer, antifungal, antibacterial and antiprotozoal agents” (Eur J Med Chem, 2017)
